MC4R ag barr: MC4R agonists recruiting beta-arrestin, primary screen, cell-based, luminescence, agonist arm of biased-ligand search; 360,000 compounds, 0.98% hits; U2OS MC4R beta-arrestin complementation; percent of melanotan II response, DMSO zero; activation, % at 8.9 µM; Melanocortin receptor 4 (Homo sapiens), P32245;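 active = activation above a per-plate cutoff, the mean activation of sample wells on that plate plus 3 SD, cut at about 8% in these data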
NTR1 ag: agonists of human NTR1, primary screen, imaging, U2OS cells, beta-arrestin-GFP, high content; activation, % at 20 µM; Neurotensin receptor type 1 (Homo sapiens), P30989; 330,000 compounds, 0.17% hits; AID 493036, 2011; NTR1-U2OS beta-arrestin-GFP spot imaging, agonist mode;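 active = activation at or above 40% of the spot to cytoplasm intensity ratio, with at least 20 cells analyzed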
Target sequence (P30989 whole entry, looked up): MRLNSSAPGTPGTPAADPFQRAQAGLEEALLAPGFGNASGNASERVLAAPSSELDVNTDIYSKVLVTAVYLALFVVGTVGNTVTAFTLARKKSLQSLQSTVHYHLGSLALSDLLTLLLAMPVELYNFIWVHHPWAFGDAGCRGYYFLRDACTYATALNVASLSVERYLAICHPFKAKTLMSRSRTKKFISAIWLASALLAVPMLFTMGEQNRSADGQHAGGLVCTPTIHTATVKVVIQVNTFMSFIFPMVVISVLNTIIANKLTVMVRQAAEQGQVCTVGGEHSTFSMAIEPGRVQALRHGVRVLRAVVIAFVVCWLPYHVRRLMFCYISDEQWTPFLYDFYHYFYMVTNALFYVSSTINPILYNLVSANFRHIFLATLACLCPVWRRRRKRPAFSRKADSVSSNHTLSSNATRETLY
MC4R antagonist: MC4R antagonists of cAMP signaling, primary screen, cell-based, TR-FRET, antagonist arm of biased-ligand search. MC4R-expressing cells, MTII-stimulated cAMP, LANCE TR-FRET. inhibition, % at 6.5 µM. 360,000 compounds, 0.48% hits. AID 540295, 2011;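 active = inhibition above its plate's cutoff, the mean of tested wells on that plate plus 3 SD, cut at about 29% in these data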
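Material: U2OS-MC4R stable cell line | Reagent: Melanotan II challenge after compound preincubation | Doses: One concentration, 6.5 µM nominal | Incubation: 30-min compound preincubation, 1-h Melanotan II challenge, 1-h detection, room temperature | Signal: TR-FRET cAMP assay | Replicates: One well per compound, no replicates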
PG9 Ab binder: binders of HIV-1 gp120 antibody PG9, primary screen, biochemical, TR-FRET | HIV-1 gp120 / PG9 antibody interaction | TR-FRET gp120-PG9 antibody binding | inhibition, % at 6.7 µM | 360,000 compounds, 0.43% hits; in the data active = inhibition above about 8.5%
Rev-erbA mod: modulators of Rev-erb alpha DNA binding, primary screen, biochemical, FITC-DNA, fluorescence polarization, uHTS | activity, % at 10 µM | 370,000 compounds, 0.79% hits | Nuclear receptor subfamily 1 group D member 1 (Homo sapiens), P20393 | Rev-erbα–FITC-DNA binding, 90 min | AID 1259318, 2017;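 active = activity above about 14%, limit read from the data; passing the limit was not always enough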
MC4R barr conf: MC4R beta-arrestin agonists, retest, confirmation, cell-based, luminescence, U2OS; shares compounds with MC4R ag barr; U2OS MC4R beta-arrestin recruitment; scaled DMSO 0%, Melanotan II 100%; activation, % at 8.9 µM; 2,400 compounds, 31% hits; AID 602192, 2012;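 active = mean activation across replicates above the hit cutoff set in the earlier primary screen, cut at about 8% in these data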
MOR DOR agonist: agonists of MOR-DOR heterodimerization, counter-screen for MC4R biased agonist project, cell-based, luminescence | AID 602194, 2012 | U2OS PathHunter beta-arrestin, beta-gal luminescence; percent of deltorphin B response, DMSO zero | shares compounds with MC4R ag barr | 2,400 compounds, 5.8% hits | activation, % at 9.2 µM;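 active = mean activation across replicates exceeds the hit threshold derived in the earlier primary screen, cut at about 18% in these data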
Of the large screens only hits and unclear results are named; the others gave an inactive call (follow-up assays come after a bar, where shown). Shown are actives, neighbours in structure and some others; about 2.5% of the full set was active somewhere.

CCOC(=O)c1c(N)c2cc([N+](=O)[O-])ccc2n1C	MC4R ag barr 16 | MC4R barr conf inactive | MOR DOR agonist inactive
C#CCn1c(=NC(=O)c2cc(-c3cccs3)nc3ccccc23)sc2cc(S(N)(=O)=O)ccc21	MC4R ag barr 20 | MC4R barr conf 10 | MOR DOR agonist inactive
C=CCn1c(=N)n(CC(=O)c2cccc([N+](=O)[O-])c2)c2ccccc21	none
COc1ccc(C(NC(=O)C2CCN(CCOc3ccc(Cl)cc3Cl)CC2)c2cccs2)cc1 (stereo unspecified)	MC4R ag barr 111 (no result: NTR1 ag) | MC4R barr conf 32 | MOR DOR agonist inactive
O=[N+]([O-])c1cccc(-c2csc(N/N=C/c3cccc(O)c3)n2)c1	MC4R ag barr 11 | MC4R barr conf 9.8 | MOR DOR agonist inactive
COc1cc(C(C)=O)ccc1OCC(=O)Nc1ccc2nc(C)sc2c1	none
CCOC(=O)[C@@]12CCC3=C1N(CCC3)C(=O)[C@H](CC(=O)NCc1cccs1)C2	none (no result: MC4R ag barr, NTR1 ag, MC4R antagonist, PG9 Ab binder)
Cc1ccc(NC(=O)Cn2c(O)c(N=NC(=O)c3ccncc3)c3ccccc32)cc1	none (no result: PG9 Ab binder, Rev-erbA mod)
Nc1ccc2ccc(NS(=O)(=O)N3CCCCC3)cc2c1	none (no result: MC4R ag barr, NTR1 ag, MC4R antagonist)
Cc1ccc(/C=C2/SC(=S)N(CCCC(=O)Nc3ccc(O)cc3)C2=O)cc1	MC4R ag barr 17 | MC4R barr conf inactive | MOR DOR agonist inactive
CCOC(=O)c1c(C)[nH]c(C(=O)COC(=O)c2cc(C)oc2C)c1C	MC4R ag barr 19 | MC4R barr conf 9.9 | MOR DOR agonist inactive
CC[C@]1(c2ccc(C)cc2)C(=O)N(C(=O)OC(C)C)N1C(=O)OC(C)C	none (no result: MC4R ag barr, NTR1 ag, MC4R antagonist, PG9 Ab binder)
COC(=O)c1sccc1NC(=O)c1ccc2c(c1)OCO2	MC4R ag barr 14.5 | MC4R barr conf inactive | MOR DOR agonist inactive
CCc1ccc(NC(=S)NC(=O)c2c(-c3ccccc3Cl)noc2C)cc1	none
O=C(/C=C(\Nc1cccc(OC(F)F)c1)c1ccccc1)c1ccccc1	none (no result: MC4R ag barr, NTR1 ag, MC4R antagonist)
CCOC(=O)Cc1csc(N/N=C/c2cccc([N+](=O)[O-])c2)n1	MC4R ag barr 14 | MC4R barr conf inactive | MOR DOR agonist inactive
O=C(NCc1ccccc1)[C@H]1CCCN1C(=O)[C@H]1CCCN1C(=O)c1ccc(F)cc1F	none (no result: MC4R ag barr, NTR1 ag, MC4R antagonist)
CCCCCCCCCCOC(=O)Cn1c(COc2ccccc2OC)[n+](C)c2ccccc21	MC4R ag barr 19 | MC4R barr conf 16 | MOR DOR agonist 29
CCCCS(=O)(=O)N1CCCc2nc(-c3ccc(F)cc3)ccc21	none (no result: MC4R ag barr, NTR1 ag, MC4R antagonist)
CC(C)(C)C1CCc2onc(C(=O)Nc3ccc4c(c3)OCO4)c2C1 (stereo unspecified)	MC4R ag barr 12 | MC4R barr conf inactive | MOR DOR agonist inactive
O=C(O)c1cccc(-n2cccc2/C=C2/NC(=O)N(c3cccc(Cl)c3)C2=O)c1	none
O=C(Nc1ccccc1-c1ccccc1)c1cc(C(F)(F)F)cc(C(F)(F)F)c1	MC4R ag barr 17 | MC4R barr conf inactive | MOR DOR agonist inactive
COc1ccc(C)cc1NC(=O)Nc1cccc(C)c1	none
Cc1ccnc(SCC(=O)Nc2oc(-c3ccccc3)c(-c3ccccc3)c2C#N)n1	MC4R ag barr 17 | MC4R barr conf inactive | MOR DOR agonist inactive
O=C([C@@H]1C[C@H]1c1ccccc1)N1CC[C@H]2[C@H](CCCN2Cc2ccc(F)cc2)C1	none (no result: MC4R ag barr, NTR1 ag, MC4R antagonist, PG9 Ab binder)
COc1ccc(NC(=S)N/N=C/c2cccn2Cc2ccccc2F)cc1	MC4R ag barr 10 | MC4R barr conf inactive | MOR DOR agonist inactive
COC(=O)c1ccc2c(=O)[nH]c(CSc3nc(-c4ccc(F)cc4)cs3)nc2c1	MC4R ag barr 10 | MC4R barr conf inactive | MOR DOR agonist inactive
Cc1ccc(C(C)C)c(OCCNCCc2ccccc2)c1	MC4R ag barr 9.9 | MC4R barr conf inactive | MOR DOR agonist inactive
CCN1CCCC1CNC(=O)c1ccc2c(c1)NC(=O)/C(=C\c1ccc(C)cc1)S2 (stereo unspecified)	MC4R ag barr 15 | MC4R barr conf 13 | MOR DOR agonist inactive
Cc1ccc(N2C(=O)/C(=C/c3ccco3)SC2=S)cc1	MC4R ag barr 23 | MC4R barr conf inactive | MOR DOR agonist inactive
COc1cc(NC(=O)COc2ccccc2[N+](=O)[O-])ccc1NC(=O)c1cccs1	MC4R ag barr 38 (no result: NTR1 ag) | MC4R barr conf 18 | MOR DOR agonist inactive
CC(C)Oc1ccc(C(CCNCc2ccc(O)cc2)c2ccccc2)cc1 (stereo unspecified)	MC4R ag barr 12 | MC4R barr conf 24 | MOR DOR agonist 24
Cc1c(C(=O)Nc2ccc(S(=O)(=O)Nc3ncccn3)cc2)oc2ccccc12	none
C[C@@H](CO)N(Cc1cn(Cc2ccccc2)nn1)S(=O)(=O)c1ccc(F)cc1Br	none (no result: MC4R ag barr, NTR1 ag, MC4R antagonist, PG9 Ab binder)
COC(=O)C1=C(C)N(C)C(=NCc2ccc(C(F)(F)F)cc2)NC1c1cccc(F)c1 (stereo unspecified)	none (no result: MC4R ag barr, NTR1 ag, MC4R antagonist)
Nc1c(-c2ccccn2)cnn1-c1nc(-c2ccc(F)cc2)cs1	MC4R ag barr 9.7 | MC4R barr conf inactive | MOR DOR agonist inactive
CCN(CC)C(=O)CSc1nc(-c2cccs2)cc(-c2cccs2)c1C#N	none
COc1cc(OC)c(NC(=O)c2c(-c3ccccc3)noc2C)cc1Cl	MC4R ag barr 25 | MC4R barr conf inactive | MOR DOR agonist inactive
CCOC(=O)c1ccc(S(=O)(=O)NC2CC2)cc1	none
Cc1ccc(C(C)C)c(OCC(=O)OCC(=O)c2c(N)n(C)c(=O)n(C)c2=O)c1	none
Cc1ccc(-c2csc(NC(=O)CSc3nnc4c(n3)[nH]c3ccccc34)n2)cc1	MC4R ag barr 16 (no result: NTR1 ag) | MC4R barr conf inactive | MOR DOR agonist inactive
COc1ccc(CCNC(=O)/C(C#N)=C2\N=C(NC(=O)c3ccco3)c3ccccc32)cc1	MC4R ag barr 14 | MC4R barr conf inactive | MOR DOR agonist inactive
CCCCOc1ccc(C(=O)N/C(=C\c2cccc([N+](=O)[O-])c2)C(=O)OCc2ccco2)cc1	MC4R ag barr 19.6 | MC4R barr conf inactive | MOR DOR agonist inactive

From PubChem
